Laboratory results reported in ChEMBL document CHEMBL2321753, “Synthesis and biological evaluation of radioiodinated quinacrine-based derivatives for SPECT imaging of Aβ plaques” (Eur J Med Chem, 2013).
Blank lines part the entries; values can stand above or below the compound they belong to.

Tests used:
[1] = molecular target: Amyloid-beta precursor protein (Homo sapiens, UniProt P05067); assay: Displacement of [125I]IMPY from amyloid beta (1 to 42) (unknown origin) after 3 hrs by gamma counting
Sequence of Amyloid-beta precursor protein (P05067 whole entry): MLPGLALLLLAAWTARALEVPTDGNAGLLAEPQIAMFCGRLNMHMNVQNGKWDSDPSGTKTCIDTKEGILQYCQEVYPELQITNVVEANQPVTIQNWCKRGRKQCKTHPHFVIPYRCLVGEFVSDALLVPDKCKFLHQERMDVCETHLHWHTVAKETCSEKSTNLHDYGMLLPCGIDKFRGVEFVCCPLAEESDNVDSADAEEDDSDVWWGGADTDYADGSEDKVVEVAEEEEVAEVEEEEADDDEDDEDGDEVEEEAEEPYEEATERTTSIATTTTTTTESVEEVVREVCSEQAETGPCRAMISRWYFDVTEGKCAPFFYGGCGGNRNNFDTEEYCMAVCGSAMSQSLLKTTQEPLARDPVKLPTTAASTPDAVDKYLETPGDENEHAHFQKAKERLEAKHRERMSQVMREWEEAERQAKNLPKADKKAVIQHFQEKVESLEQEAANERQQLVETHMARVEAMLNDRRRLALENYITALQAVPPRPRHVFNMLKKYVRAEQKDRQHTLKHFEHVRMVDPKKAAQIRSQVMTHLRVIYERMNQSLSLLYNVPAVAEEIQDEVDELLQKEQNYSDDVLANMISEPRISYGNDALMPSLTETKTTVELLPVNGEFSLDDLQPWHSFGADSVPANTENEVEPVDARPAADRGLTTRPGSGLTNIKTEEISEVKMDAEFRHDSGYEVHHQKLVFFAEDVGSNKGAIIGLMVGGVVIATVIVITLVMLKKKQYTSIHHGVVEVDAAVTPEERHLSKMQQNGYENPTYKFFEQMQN
How it was run: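 Filtered through GF/B filters and bound radioactivity gamma-counted. IC50 from displacement curves of three independent experiments; Ki calculated with the Cheng–Prusoff equation.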

Brain [2] = assay: Biodistribution in ddY mouse brain at 0.1 to 0.4 uCi, iv after 30 mins by gamma counting; assay type: ADME, organism-based; conditions: in vivo, 0.5 h
How it was run: (§1)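 [125I]ligand (0.1–0.4 µCi) in 100 µL PBS (pH 7.4) containing 30 µL DMSO, injected into the tail vein of ddY mice (5 weeks, 22–25 g). Mice sacrificed at 2, 10, 30 and 60 min. Organs removed, weighed and gamma-counted. Values are % injected dose per gram, except stomach as % dose per organ. Mean (SD) of 3–6 mice per time point.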

Blood [3] = assay: Biodistribution in ddY mouse blood at 0.1 to 0.4 uCi, iv after 60 mins by gamma counting; assay type: ADME, organism-based; conditions: in vivo, 1 h; how it was run: as §1
Brain [4] = assay: Biodistribution in ddY mouse brain at 0.1 to 0.4 uCi, iv after 10 mins by gamma counting; assay type: ADME, organism-based; conditions: in vivo; how it was run: as §1
Blood [5] = assay: Biodistribution in ddY mouse blood at 0.1 to 0.4 uCi, iv after 2 mins by gamma counting; assay type: ADME, organism-based; conditions: in vivo; how it was run: as §1
Stomach [6] = assay: Biodistribution in ddY mouse stomach assessed per organ at 0.1 to 0.4 uCi, iv after 60 mins by gamma counting; assay type: ADME, organism-based; conditions: in vivo, 1 h; how it was run: as §1
Intestine [7] = assay: Biodistribution in ddY mouse intestine at 0.1 to 0.4 uCi, iv after 60 mins by gamma counting; assay type: ADME, organism-based; conditions: in vivo, 1 h; how it was run: as §1
Lung [8] = assay: Biodistribution in ddY mouse lung at 0.1 to 0.4 uCi, iv after 30 mins by gamma counting; assay type: ADME, organism-based; conditions: in vivo, 0.5 h; how it was run: as §1
Stomach [9] = assay: Biodistribution in ddY mouse stomach assessed per organ at 0.1 to 0.4 uCi, iv after 2 mins by gamma counting; assay type: ADME, organism-based; conditions: in vivo; how it was run: as §1
Lung [10] = assay: Biodistribution in ddY mouse lung at 0.1 to 0.4 uCi, iv after 2 mins by gamma counting; assay type: ADME, organism-based; conditions: in vivo; how it was run: as §1
Kidney [11] = assay: Biodistribution in ddY mouse kidney at 0.1 to 0.4 uCi, iv after 60 mins by gamma counting; assay type: ADME, organism-based; conditions: in vivo, 1 h; how it was run: as §1
Liver [12] = assay: Biodistribution in ddY mouse liver at 0.1 to 0.4 uCi, iv after 2 mins by gamma counting; assay type: ADME, organism-based; conditions: in vivo; how it was run: as §1
[13] = n-octanol-sodium phosphate buffer partition co-efficient, log D of the compound at pH 7.4 by shake flask method; assay type: physicochemical
How it was run: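 Shake-flask partition between n-octanol and sodium phosphate buffer, pH 7.4, shaken 10 min at room temperature, then centrifuged. Weighed 0.5 mL samples of each layer counted. log D from the ratio of cpm per gram of octanol to cpm per gram of buffer; n = 3.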

Intestine [14] = assay: Biodistribution in ddY mouse intestine at 0.1 to 0.4 uCi, iv after 2 mins by gamma counting; assay type: ADME, organism-based; conditions: in vivo; how it was run: as §1
Brain [15] = assay: Biodistribution in ddY mouse brain at 0.1 to 0.4 uCi, iv after 60 mins by gamma counting; assay type: ADME, organism-based; conditions: in vivo, 1 h; how it was run: as §1
Kidney [16] = assay: Biodistribution in ddY mouse kidney at 0.1 to 0.4 uCi, iv after 30 mins by gamma counting; assay type: ADME, organism-based; conditions: in vivo, 0.5 h; how it was run: as §1
Heart [17] = assay: Biodistribution in ddY mouse heart at 0.1 to 0.4 uCi, iv after 60 mins by gamma counting; assay type: ADME, organism-based; conditions: in vivo, 1 h; how it was run: as §1
Kidney [18] = assay: Biodistribution in ddY mouse kidney at 0.1 to 0.4 uCi, iv after 2 mins by gamma counting; assay type: ADME, organism-based; conditions: in vivo; how it was run: as §1
Lung [19] = assay: Biodistribution in ddY mouse lung at 0.1 to 0.4 uCi, iv after 10 mins by gamma counting; assay type: ADME, organism-based; conditions: in vivo; how it was run: as §1
Pancreas [20] = assay: Biodistribution in ddY mouse pancreas at 0.1 to 0.4 uCi, iv after 10 mins by gamma counting; assay type: ADME, organism-based; conditions: in vivo; how it was run: as §1
Spleen [21] = assay: Biodistribution in ddY mouse spleen at 0.1 to 0.4 uCi, iv after 2 mins by gamma counting; assay type: ADME, organism-based; conditions: in vivo; how it was run: as §1
Blood [22] = assay: Biodistribution in ddY mouse blood at 0.1 to 0.4 uCi, iv after 30 mins by gamma counting; assay type: ADME, organism-based; conditions: in vivo, 0.5 h; how it was run: as §1
Heart [23] = assay: Biodistribution in ddY mouse heart at 0.1 to 0.4 uCi, iv after 10 mins by gamma counting; assay type: ADME, organism-based; conditions: in vivo; how it was run: as §1
Pancreas [24] = assay: Biodistribution in ddY mouse pancreas at 0.1 to 0.4 uCi, iv after 30 mins by gamma counting; assay type: ADME, organism-based; conditions: in vivo, 0.5 h; how it was run: as §1
Liver [25] = assay: Biodistribution in ddY mouse liver at 0.1 to 0.4 uCi, iv after 10 mins by gamma counting; assay type: ADME, organism-based; conditions: in vivo; how it was run: as §1
Liver [26] = assay: Biodistribution in ddY mouse liver at 0.1 to 0.4 uCi, iv after 60 mins by gamma counting; assay type: ADME, organism-based; conditions: in vivo, 1 h; how it was run: as §1
Brain [27] = assay: Biodistribution in ddY mouse brain at 0.1 to 0.4 uCi, iv after 2 mins by gamma counting; assay type: ADME, organism-based; conditions: in vivo; how it was run: as §1
Lung [28] = assay: Biodistribution in ddY mouse lung at 0.1 to 0.4 uCi, iv after 60 mins by gamma counting; assay type: ADME, organism-based; conditions: in vivo, 1 h; how it was run: as §1
Intestine [29] = assay: Biodistribution in ddY mouse intestine at 0.1 to 0.4 uCi, iv after 10 mins by gamma counting; assay type: ADME, organism-based; conditions: in vivo; how it was run: as §1
Liver [30] = assay: Biodistribution in ddY mouse liver at 0.1 to 0.4 uCi, iv after 30 mins by gamma counting; assay type: ADME, organism-based; conditions: in vivo, 0.5 h; how it was run: as §1
Heart [31] = assay: Biodistribution in ddY mouse heart at 0.1 to 0.4 uCi, iv after 30 mins by gamma counting; assay type: ADME, organism-based; conditions: in vivo, 0.5 h; how it was run: as §1
Intestine [32] = assay: Biodistribution in ddY mouse intestine at 0.1 to 0.4 uCi, iv after 30 mins by gamma counting; assay type: ADME, organism-based; conditions: in vivo, 0.5 h; how it was run: as §1
Stomach [33] = assay: Biodistribution in ddY mouse stomach assessed per organ at 0.1 to 0.4 uCi, iv after 30 mins by gamma counting; assay type: ADME, organism-based; conditions: in vivo, 0.5 h; how it was run: as §1
Stomach [34] = assay: Biodistribution in ddY mouse stomach assessed per organ at 0.1 to 0.4 uCi, iv after 10 mins by gamma counting; assay type: ADME, organism-based; conditions: in vivo; how it was run: as §1
Spleen [35] = assay: Biodistribution in ddY mouse spleen at 0.1 to 0.4 uCi, iv after 30 mins by gamma counting; assay type: ADME, organism-based; conditions: in vivo, 0.5 h; how it was run: as §1
Pancreas [36] = assay: Biodistribution in ddY mouse pancreas at 0.1 to 0.4 uCi, iv after 60 mins by gamma counting; assay type: ADME, organism-based; conditions: in vivo, 1 h; how it was run: as §1
Heart [37] = assay: Biodistribution in ddY mouse heart at 0.1 to 0.4 uCi, iv after 2 mins by gamma counting; assay type: ADME, organism-based; conditions: in vivo; how it was run: as §1
Spleen [38] = assay: Biodistribution in ddY mouse spleen at 0.1 to 0.4 uCi, iv after 60 mins by gamma counting; assay type: ADME, organism-based; conditions: in vivo, 1 h; how it was run: as §1
Blood [39] = assay: Biodistribution in ddY mouse blood at 0.1 to 0.4 uCi, iv after 10 mins by gamma counting; assay type: ADME, organism-based; conditions: in vivo; how it was run: as §1
Spleen [40] = assay: Biodistribution in ddY mouse spleen at 0.1 to 0.4 uCi, iv after 10 mins by gamma counting; assay type: ADME, organism-based; conditions: in vivo; how it was run: as §1
Pancreas [41] = assay: Biodistribution in ddY mouse pancreas at 0.1 to 0.4 uCi, iv after 2 mins by gamma counting; assay type: ADME, organism-based; conditions: in vivo; how it was run: as §1
Kidney [42] = assay: Biodistribution in ddY mouse kidney at 0.1 to 0.4 uCi, iv after 10 mins by gamma counting; assay type: ADME, organism-based; conditions: in vivo; how it was run: as §1

Ki [1]: 121 nM
Compound: COc1ccc2nc3cc(I)ccc3c(N(C)C)c2c1

Drug uptake (Brain [2]): 1.6 % ID/g | Drug uptake (Blood [3]): 5.17 % ID/g | Drug uptake (Brain [4]): 1.96 % ID/g | Drug uptake (Blood [5]): 8.34 % ID/g | Drug uptake (Stomach [6]): 4.33 %ID | Drug uptake (Intestine [7]): 11.2 % ID/g | Drug uptake (Lung [8]): 6.67 % ID/g | Drug uptake (Stomach [9]): 1.83 %ID | Drug uptake (Lung [10]): 7.17 % ID/g | Drug uptake (Kidney [11]): 4.81 % ID/g | Drug uptake (Liver [12]): 20.78 % ID/g | logD [13]: 1.81 | Drug uptake (Intestine [14]): 1.86 % ID/g | Drug uptake (Brain [15]): 0.71 % ID/g | Drug uptake (Kidney [16]): 10.72 % ID/g | Drug uptake (Heart [17]): 2.38 % ID/g | Drug uptake (Kidney [18]): 10.94 % ID/g | Drug uptake (Lung [19]): 6.66 % ID/g | Drug uptake (Pancreas [20]): 2.47 % ID/g | Drug uptake (Spleen [21]): 5.09 % ID/g | Drug uptake (Blood [22]): 6.52 % ID/g | Drug uptake (Heart [23]): 3.78 % ID/g | Drug uptake (Pancreas [24]): 2.29 % ID/g | Drug uptake (Liver [25]): 20.71 % ID/g | Drug uptake (Liver [26]): 10.79 % ID/g | Drug uptake (Brain [27]): 2.09 % ID/g | Drug uptake (Lung [28]): 3.87 % ID/g | Drug uptake (Intestine [29]): 14.19 % ID/g | Drug uptake (Liver [30]): 18.54 % ID/g | Drug uptake (Heart [31]): 4.09 % ID/g | Drug uptake (Intestine [32]): 17.49 % ID/g | Drug uptake (Stomach [33]): 4.2 %ID | Drug uptake (Stomach [34]): 5.1 %ID | Drug uptake (Spleen [35]): 5.4 % ID/g | Drug uptake (Pancreas [36]): 1.14 % ID/g | Drug uptake (Heart [37]): 5.83 % ID/g | Drug uptake (Spleen [38]): 2.43 % ID/g | Drug uptake (Blood [39]): 7 % ID/g | Drug uptake (Spleen [40]): 4.07 % ID/g | Drug uptake (Pancreas [41]): 4.11 % ID/g | Drug uptake (Kidney [42]): 8.99 % ID/g
Compound: COc1c2ccc([125I])cc2nc2ccc(N(C)C)cc12

Ki [1]: > 10000 nM
Compound: COc1c2ccccc2nc2cc(I)ccc12

Ki [1]: 30 nM
Compound: COc1c2ccc(I)cc2nc2ccc(N(C)C)cc12
